# From ChEMBL document CHEMBL5724801, “EUbOPEN Chemogenomics Library - Multiplex” (2024)
# Several values for one entry are separate records, joined by “and”; a condition that tells them apart may be missing. Equal values may be shown once.
# Test system: Fibroblast
# Assay: Multiplex assay against human fibroblast
# Assay type: toxicity, cell-based
# Procedure, shortened: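 Values for tubulin, mitochondrial-mass and membrane-permeability phenotypes are per cents of cells with healthy nuclei. These cells were identified by CellPathfinder machine-learning gating of live cells that had been stained at seeding with Hoechst33342, BioTracker Green Microtubule Cytoskeleton Dye, MitoTracker Red and Annexin V Alexa Fluor 680 and imaged on a CQ1 microscope at 37°C and 5% CO2 after compound addition. The gating first set Hoechst high-intensity objects apart from normal cells, then split normal cells into healthy, pyknosed or fragmented nuclei, and pyknosed cells into mitotic or apoptotic.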
# [1] = 12 h, 1 µM, compound concentration 1 uM
# [2] = 12 h, 10 µM, compound concentration 10 uM
# [3] = 24 h, 1 µM, compound concentration 1 uM
# [4] = 24 h, 10 µM, compound concentration 10 uM
# [5] = 48 h, 1 µM, compound concentration 1 uM
# [6] = 48 h, 10 µM, compound concentration 10 uM
structure (smiles),measurement,setting,value
CN1CCN(c2nc3cc(C(F)(F)F)ccc3n3cccc23)CC1.O=C(O)/C=C\C(=O)O.O=C(O)/C=C\C(=O)O,Population Apoptotic (%),[1],50% and 26%
same,Population Fragmented Nuclei (%),[1],18% and 24%
same,Population Healthy Nuclei (%),[1],71% and 46%
same,Population Hoechst High Intensity Objects (%),[1],0% and 6%
same,Population Membrane Permeable-Phenotype (%),[1],0% and 6%
same,Population Mitochondria Different-Phenotype (%),[1],5% and 4%
same,Population Mitotic Cells (%),[1],50% and 73%
same,Population Normal (%),[1],99% and 93%
same,Population Tubulin-Different-Phenotype (%),[1],27% and 47%
same,Total Cell Count,[1],146 and 107
same,Population Apoptotic (%),[2],40% and 60%
same,Population Fragmented Nuclei (%),[2],29% and 35%
same,Population Healthy Nuclei (%),[2],59% and 41%
same,Population Hoechst High Intensity Objects (%),[2],2% and 4%
same,Population Membrane Permeable-Phenotype (%),[2],0% and 4%
same,Population Mitochondria Different-Phenotype (%),[2],25% and 38%
same,Population Mitotic Cells (%),[2],59% and 40%
same,Population Normal (%),[2],97% and 95%
same,Population Pyknosed Nuclei (%),[2],10% and 22%
same,Population Tubulin-Different-Phenotype (%),[2],69% and 85%
same,Total Cell Count,[2],207 and 117
same,Population Apoptotic (%),[3],66% and 40%
same,Population Fragmented Nuclei (%),[3],16% and 35%
same,Population Healthy Nuclei (%),[3],72% and 42%
same,Population Hoechst High Intensity Objects (%),[3],1% and 6%
same,Population Membrane Permeable-Phenotype (%),[3],0% and 7%
same,Population Mitochondria Different-Phenotype (%),[3],2% and 7%
same,Population Mitotic Cells (%),[3],33% and 59%
same,Population Normal (%),[3],98% and 93%
same,Population Pyknosed Nuclei (%),[3],10% and 22%
same,Population Tubulin-Different-Phenotype (%),[3],23% and 43%
same,Total Cell Count,[3],142 and 104
same,Population Apoptotic (%),[4],77% and 63%
same,Population Fragmented Nuclei (%),[4],24% and 37%
same,Population Healthy Nuclei (%),[4],64% and 43%
same,Population Hoechst High Intensity Objects (%),[4],6% and 1%
same,Population Membrane Permeable-Phenotype (%),[4],0% and 6%
same,Population Mitochondria Different-Phenotype (%),[4],32%
same,Population Mitotic Cells (%),[4],22% and 36%
same,Population Normal (%),[4],93% and 98%
same,Population Pyknosed Nuclei (%),[4],10% and 19%
same,Population Tubulin-Different-Phenotype (%),[4],75% and 86%
same,Total Cell Count,[4],214 and 117
same,Population Apoptotic (%),[5],44% and 42%
same,Population Fragmented Nuclei (%),[5],25% and 37%
same,Population Healthy Nuclei (%),[5],63% and 40%
same,Population Hoechst High Intensity Objects (%),[5],2% and 3%
same,Population Membrane Permeable-Phenotype (%),[5],1% and 0%
same,Population Mitochondria Different-Phenotype (%),[5],2%
same,Population Mitotic Cells (%),[5],55% and 57%
same,Population Normal (%),[5],97% and 96%
same,Population Pyknosed Nuclei (%),[5],11% and 21%
same,Population Tubulin-Different-Phenotype (%),[5],22% and 57%
same,Total Cell Count,[5],162 and 102
same,Population Apoptotic (%),[6],77% and 63%
same,Population Fragmented Nuclei (%),[6],22% and 33%
same,Population Healthy Nuclei (%),[6],68% and 57%
same,Population Hoechst High Intensity Objects (%),[6],7% and 5%
same,Population Membrane Permeable-Phenotype (%),[6],0% and 1%
same,Population Mitochondria Different-Phenotype (%),[6],28% and 23%
same,Population Mitotic Cells (%),[6],22% and 36%
same,Population Normal (%),[6],92% and 94%
same,Population Pyknosed Nuclei (%),[6],9%
same,Population Tubulin-Different-Phenotype (%),[6],77% and 85%
same,Total Cell Count,[6],211 and 118
